Non-standard residues stand in square brackets, D forms with d. Residues, ends and D or L forms follow the SMILES beside them. *: point of attachment. Phe(4-F) = N[C@@H](Cc1ccc(F)cc1)C(=O)O; Cbz = O=C(OCc1ccccc1)*
Assays:
[1] = PAMPA passive membrane permeability; assay type: in vitro ADME; conditions: for passive membrane permeability, in words: 10 µM, 13 h incubation, triplicate
[2] = test system: fusion protein of canine distemper virus; conditions: cited from earlier work
MeV‐F [3] = conditions: cited from earlier work; for IC50: reported value
Vero/SLAM cells = assay: CCK-8 cytotoxicity assay; assay type: cell-based; conditions: CCK-8 assay, 100 µM, 24 h; result in words
MeV‐F [4] = target: T1, MeV‐F (Measles virus, UniProt Q786F3); assay: Cell-to-cell fusion assay; assay type: cell-based; conditions: 0.5 µM peptide, triplicate (Figure S2)
T1 sequence (Q786F3 113-550 limits assumed): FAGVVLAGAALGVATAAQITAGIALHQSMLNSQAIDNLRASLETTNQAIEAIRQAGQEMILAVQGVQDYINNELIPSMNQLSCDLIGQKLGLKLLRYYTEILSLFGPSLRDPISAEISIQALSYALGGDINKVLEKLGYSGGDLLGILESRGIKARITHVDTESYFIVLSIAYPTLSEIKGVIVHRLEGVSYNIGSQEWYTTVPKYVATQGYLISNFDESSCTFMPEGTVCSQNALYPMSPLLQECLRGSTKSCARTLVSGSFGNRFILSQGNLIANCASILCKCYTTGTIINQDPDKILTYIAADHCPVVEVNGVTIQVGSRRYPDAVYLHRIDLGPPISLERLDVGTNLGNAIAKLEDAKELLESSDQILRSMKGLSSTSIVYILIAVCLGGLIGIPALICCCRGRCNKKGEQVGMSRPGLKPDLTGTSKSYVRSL
T1 sequence (Q786F3 24-112 limits assumed): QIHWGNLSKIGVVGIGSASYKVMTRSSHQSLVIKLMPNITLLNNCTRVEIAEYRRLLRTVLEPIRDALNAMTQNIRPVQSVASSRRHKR
Procedure, shortened: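 Vero cells stably expressing human SLAM were transfected with plasmids encoding MeV‑F, MeV‑H and EGFP, then incubated with test compound for 24 h. Syncytium formation was judged by EGFP fluorescence imaging. Controls were cells without peptide and cells transfected with EGFP plasmid alone. Run in triplicate.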

[5] = test system: EGFP‐recombinant MeV (MeV‐EGFP); assay: Viral entry inhibition assay; assay type: cell-based, measles virus; conditions: ratio of IC50 values in the viral entry inhibition assay
Procedure, shortened: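 Vero/hSLAM cells were infected with EGFP‑recombinant MeV in the presence of test compound for 1 h. Virus medium was removed and cells were kept 48 h in medium containing 100 µM of the parent fusion‑inhibitor peptide. Fluorescent infected cells were counted to give IC50, in triplicate. The ratio is taken against the parent peptide's IC50, measured under the same conditions.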

Compound	passive membrane permeability, in words [1]	inhibition of canine distemper virus fusion protein [2]	IC50 (MeV‐F [3]) [µM]	cytotoxicity to Vero/SLAM cells (Vero/SLAM cells)	Papp at 13 h, 10 µM [1] [nm/s]	inhibition of syncytia formation, comparison of the two compounds (MeV‐F [4])	enhancement in inhibitory activity compared to FIP [5] [fold]	inhibitory activity compared to the original FIP (MeV‐F [3]; authors' previous study)
O=C(O)CNC(=O)[C@H](Cc1ccccc1)NC(=O)[C@@H](Cc1ccccc1)NC(=O)OCc1ccccc1 [FIP] (Cbz-[dF]-Phe-Gly-OH)	negligible level of permeability	does not inhibit	1.3	did not exhibit cytotoxicity				
NC(=O)CNC(=O)[C@H](Cc1ccc(F)cc1)NC(=O)[C@@H](Cc1ccccc1)NC(=O)OCc1ccccc1 [FIP‐F2pF‐NH2] (Cbz-[dF]-[Phe(4-F)]-Gly-NH2)				did not exhibit cytotoxicity	14 ± 1	stronger inhibitor than FIP‐ZoF‐NH2	23	
N=C(N)NCCC[C@@H](NC(=O)[C@H](Cc1ccccc1)NC(=O)[C@@H](Cc1ccccc1)NC(=O)OCc1ccccc1)C(N)=O [FIP‐G3r‐NH2] (Cbz-[dF]-Phe-[dR]-NH2)	did not passively permeate the lipid membrane		0.21	did not exhibit cytotoxicity				
NC(=O)CNC(=O)[C@H](Cc1ccccc1)NC(=O)[C@@H](Cc1ccccc1)NC(=O)OCc1ccccc1 [FIP‐NH2] (Cbz-[dF]-Phe-Gly-NH2)					12 ± 2			slight improvement in inhibitory activity

From article PMC12444810 (Chemmedchem, 2025)
